Compound activity (PubChem BioAssay)
Compounds with a hit are over-represented: about 2.3% of the library has one in this group of screens.
PAX8 reporter: inhibitors of PAX8-driven TPO luciferase reporter, primary screen, RMG-I cells, single concentration. SteadyGlo, 24 h. inhibition, % at 12.6 µM. hit rate 1.2% among 360,000. AID 652154, 2013;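 active = mean replicate inhibition at least 60% with every replicate also reaching 60%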;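 also: luciferase light reporting Pax8 driven TPO promoter activity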
EWS-Fli block: EWS/Fli-driven NR0B1 reporter inhibitors, primary screen, A673 cells, NR0B1 luciferase, luminescence, MLPCN library; viability-normalised; inhibition, % at 12.6 µM; hit rate 0.67% among 350,000; AID 651661, 2012;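 active = mean inhibition of at least 50% after viability correction, with every replicate also passing that limit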;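 also: firefly luciferase signal divided by Alamar Blue viability fluorescence both relative to DMSO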
PGC1a acetyl inh: inhibitors of PGC1a acetylation signal, primary screen, cell-based, U2OS, AlphaScreen, inhibitor mode; inhibition, % at 15.6 µM; AID 651687, 2012; hit rate 0.17% among 350,000; AlphaScreen anti-acetyl-lysine; with virally co-expressed GCN5 acetyltransferase;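 active = every replicate shows inhibition of at least 40%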
Env fusion inh: inhibitors of HIV-1 Env-driven cell-cell fusion, primary screen, HeLa-JRFL effector, CEM21 target cells, luciferase; inhibition, % at 12.3 µM; hit rate 1.1% among 360,000; AID 651610, 2012;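 active = mean replicate inhibition score of at least 50 and every replicate individually at or above 50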
F508del corr: F508del CFTR correction, initial screen, CFBE line, single point. CFBE cells, YFP halide quenching; stimulated with forskolin plus potentiator P3; % fluorescence drop versus neutral controls. activity (quench increase), % at 7.58 µM. hit rate 0.36% among 350,000. AID 720511, 2013;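 active = mean added fluorescence quench of at least 8% versus neutral control, with both replicates also reaching 8%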;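 also: cells transiently co-express mutant CFTR-F508del with the halide-sensitive YFP; corrector assay measuring rescue of mutant channel to the surface after 24 h compound exposure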
FN deposit inh: inhibitors of fibronectin matrix deposition, primary screen, AH1F cells, Alexa488-fibronectin fluorescence, plate reader. AH1F fibroblasts, overnight. inhibition, % at 12.6 µM. hit rate 0.086% among 350,000;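 active = mean inhibition across replicates of 30% or more, regardless of how many single replicates reach that level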
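Assay system: AH1F fibroblasts / Quantity: 10000 cells per well / Medium: DMEM plus 2% serum, read in PBS / Reagent: labelled fibronectin 24 nM / Dosing: single dose, pinned / Times: 1 h cell attachment, overnight exposure to compound and label / Signal: fluorescence, ex 485 nm, em 525 nm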
Each line names hits and unclear results; the compound was inactive in the other large screens.

CC=Cc1ccc2n(c1=O)C[C@H]1[C@H](CO)[C@@H](C(=O)OC)[C@@H]2N1S(=O)(=O)c1ccccc1C (mixture of isomers)	none (no result: Env fusion inh)
CC1=CC2OC3CC4OC(=O)C=CC=CC(C(C)O)OCC(O)C(C)CC(=O)OCC2(CC1O)C4(C)C31CO1 (stereo unspecified)	EWS-Fli block 51.1, PGC1a acetyl inh 80.9, Env fusion inh 82.6 (no result: PAX8 reporter)
COc1cccc(CNCCc2c[nH]c3ccccc23)c1	none
COc1cc2c(cc1O)C[C@H]1NCCc3cc4c(c-2c31)OCO4	PAX8 reporter 85.6
COc1ccc(C(O)(c2cncnc2)C2CC2)cc1 (stereo unspecified)	none (no result: FN deposit inh)
CCOc1cc(CNCCc2c[nH]c3ccccc23)cc(Cl)c1OCC	Env fusion inh 68.2 (no result: PGC1a acetyl inh, F508del corr)
CC(=O)OC(C)(C)/C=C/C(=O)C(C)(O)C1[C@H](O)C[C@@]2(C)C3CC=C4C(CC[C@@H](O)C4(C)C)[C@]3(CO)C(=O)C[C@]12C (stereo partly specified)	PAX8 reporter 112.1 (no result: PGC1a acetyl inh)
CCOC(=O)C1CCCN(c2ccc([N+](=O)[O-])c3nonc23)C1 (stereo unspecified)	F508del corr 14.5 (no result: PGC1a acetyl inh)
CC(=O)OC1C(=O)OCC23CCC4(C)OC4C2OC2CC(OC(=O)C=CC=CC(=O)OCCC1C)C3(C)C21CO1 (stereo unspecified)	PAX8 reporter 103.2, Env fusion inh 77.3 (no result: PGC1a acetyl inh)
CC12CCC(=O)C=C1C=CC1C2CCC2(C)C(O)CCC12 (stereo unspecified)	Env fusion inh 80.7
CN(Cc1cccc(-c2cccnc2)c1)C(=O)Oc1ccc([N+](=O)[O-])cc1	Env fusion inh 134.2 (no result: PGC1a acetyl inh, FN deposit inh)
COC(COC(N)=O)C1=C(N2CC2)C(=O)C(C)=C(N2CC2)C1=O (stereo unspecified)	none
C[CH2][Hg][S]c1ccccc1C(=O)O	PAX8 reporter 109.5
Cc1nc(-c2cccc(CN(C)C(=O)Oc3ccc([N+](=O)[O-])cc3)c2)no1	none (no result: PGC1a acetyl inh)
CC(=O)OC(C)(C)/C=C/C(=O)[C@](C)(O)[C@H]1[C@H](O)C[C@@]2(C)[C@@H]3CC=C4[C@H](C[C@H](O)C(=O)C4(C)C)[C@]3(C)C(=O)C[C@]12C	PGC1a acetyl inh 88.1 (no result: PAX8 reporter, EWS-Fli block, Env fusion inh, F508del corr, FN deposit inh)
CCOC(=O)[C@]12Cc3cc(C)ccc3[C@H]1N(C1CCCCC1)C(=O)c1cc(OC)ccc12	PAX8 reporter 103.6 (no result: PGC1a acetyl inh)
Fc1ccc(CN2CC3NC(C2)C3c2ccc(Br)cc2)cc1 (stereo unspecified)	none (no result: PAX8 reporter, EWS-Fli block, PGC1a acetyl inh, Env fusion inh, F508del corr)
CC(=O)OC(C)(C)/C=C/C(=O)C(C)(O)C1C(O)CC2(C)C3CC=C4C(CC(O)C(=O)C4(C)C)C3(C)C(=O)CC12C (stereo unspecified)	PAX8 reporter 108.4, PGC1a acetyl inh 70.3, Env fusion inh 65.2, FN deposit inh 30.5
CCOc1c(Cl)cc(CNCCc2c[nH]c3ccccc23)cc1OC	Env fusion inh 64.0
Cc1cccc(S(=O)(=O)N2[C@@H]3Cn4c(ccc(-c5cccc(F)c5)c4=O)[C@H]2[C@@H](C(=O)O)[C@@H]3CO)c1	none (no result: PGC1a acetyl inh, Env fusion inh, FN deposit inh)
Nc1cc(Cl)c2nonc2c1[N+](=O)[O-]	PAX8 reporter 76.1 (no result: EWS-Fli block, PGC1a acetyl inh, F508del corr)
CC(C)NC(=O)N1CC2C(c3ccccc3)C(C1)N2C (stereo unspecified)	none (no result: PAX8 reporter, EWS-Fli block, PGC1a acetyl inh, Env fusion inh, F508del corr)
COC(=O)C1=C(c2ccc(OCc3ccccc3)cc2)C[C@@H]2CC[C@H]1N2C(=O)NCCCCc1ccccc1	PAX8 reporter 61.7
CC1CCCN(c2ccc(C(=O)N3CCC4(CC3)OCCO4)cc2[N+](=O)[O-])C1 (stereo unspecified)	none
O=C1NC(=O)N(Cc2ccccc2)C(=O)/C1=C/C=C/c1ccco1	EWS-Fli block 64.7 (no result: PGC1a acetyl inh)
O=C(Cc1ccccn1)N1CCCCN2[C@@H](CO)[C@@H](c3ccc(-c4ccc(F)cc4)cc3)[C@@H]2C1	PAX8 reporter 89.2 (no result: Env fusion inh, FN deposit inh)
COc1ccc2c3c([nH]c2c1)C(C)=NCC3	none
O=C(Nc1cccc(OC(=O)N2CCCCC2)c1)N1CCCCC1	none (no result: PAX8 reporter, EWS-Fli block, Env fusion inh, F508del corr, FN deposit inh)
CC(C)c1ccc(N2C(=O)NC(=O)/C(=C\c3cnc(-c4ccccc4)nc3)C2=O)cc1	none (no result: PAX8 reporter, EWS-Fli block, Env fusion inh, F508del corr, FN deposit inh)
COc1cc2c(cc1OC)-c1c3c(cc4c1[C@@H](C2)N(C)CC4)OCO3	none
FC(F)(F)CN1C[C@@H]2C(c3ccc(Br)cc3)[C@H](C1)N2CC1CC1 (stereo partly specified)	none (no result: PAX8 reporter, EWS-Fli block, PGC1a acetyl inh, Env fusion inh, F508del corr)
CC1=NCCc2c1[nH]c1cc(O)ccc21	F508del corr 31.7
CC(O)C1C=CC=CC(=O)OC2CC3OC4C5OC5(C)CCC4(COC(=O)C4OC4(C)C(O)CO1)C2(C)C31CO1 (stereo unspecified)	PAX8 reporter 103.2 (no result: PGC1a acetyl inh)
Fc1ccc(CNCCc2c[nH]c3ccccc23)cc1	none
O=C(CNC(=O)OCc1ccccc1)Nc1ccc(Br)cc1C(=O)c1ccccc1	Env fusion inh 59.2 (no result: PAX8 reporter, EWS-Fli block, F508del corr)
COc1cccc(-c2ccc3n(c2=O)C[C@@H]2[C@@H](CO)[C@H](C(=O)O)[C@H]3N2Cc2ccccc2F)c1	none (no result: PGC1a acetyl inh, F508del corr, FN deposit inh)
CC(C)c1ccc(N2C(=O)NC(=O)/C(=C\C=C\c3ccco3)C2=O)cc1	EWS-Fli block 73.7 (no result: PGC1a acetyl inh)
COC(=O)[C@H]1[C@H](CO)[C@H]2Cn3c(ccc(/C=C/c4ccccc4)c3=O)[C@@H]1N2Cc1ccccc1F	none (no result: PGC1a acetyl inh, F508del corr, FN deposit inh)
CC(=O)N1C[C@@H]2C(c3ccccc3)[C@H](C1)N2C (stereo partly specified)	none (no result: PAX8 reporter, EWS-Fli block, PGC1a acetyl inh, Env fusion inh, F508del corr)
COc1ccc(-c2ccc([C@@H]3[C@@H](CO)N4CCCCN(C(=O)Cc5ccccc5)C[C@H]34)cc2)cc1	PAX8 reporter 119.3 (no result: EWS-Fli block, Env fusion inh, FN deposit inh)
C/C=C/c1ccc(C2[C@@H]3CN(C(=O)C4CCC4)C[C@H]2N3)cc1 (stereo partly specified)	none (no result: Env fusion inh)
CCOC(=O)[C@]1(C#N)[C@@H]2C=CC(C(N)=O)=CN2[C@@H](C(N)=O)[C@@H]1c1ccc(F)cc1	PGC1a acetyl inh 88.2
COC(=O)C1=C(c2ccc(OCc3ccccc3)cc2)C[C@@H]2CC[C@H]1N2C(=O)NCCc1ccc(F)cc1	none
O=C(Nc1cccc(OC(=O)N2CCOCC2)c1)N1CCOCC1	Env fusion inh 72.4 (no result: EWS-Fli block, PGC1a acetyl inh, F508del corr, FN deposit inh)
C[C@]12CCC(=O)C=C1C=CC1C2CC[C@@]2(C)C1CC[C@@H]2O (stereo partly specified)	none (no result: PAX8 reporter)
CCOC(=O)c1cncn1[C@@H](C)c1ccccc1	F508del corr 8.9 (no result: PGC1a acetyl inh)
CC1=C(N2CC2)C(=O)C(CO)=C(N2CC2)C1=O	PAX8 reporter 117.9, Env fusion inh 80.1
